Series [1] in a line: Stability of the compound in phosphate buffered saline assessed as compound remaining at 5 uM after 48 hrs by HPLC method. Type of series: physicochemical. Conditions: read-out: Stability. In a few lines: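 Compound held in 10 mM PBS pH 7.4 at 37 °C for 48 h; percent remaining measured.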
A short description of series [2]: Stability of the compound in mouse liver microsomes assessed as compound remaining at 5 uM after 6 hrs in absence of NADPH by HPLC method. Type of series: ADME, microsome. The settings on record: read-out: Stability. In a few lines: (§1)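 Final mix: 5 µM compound, mouse liver microsomes 1 mg/mL, 5 mM MgCl2, ±1 mM NADPH, in 10 mM PBS pH 7.4 at 37 °C. Preincubated, then started by adding microsomes. Samples at 0–6 h quenched with cold methanol and centrifuged. Supernatant run on C18 HPLC (5–95% CH3CN/0.1% TFA, 373 nm); percent remaining at 6 h.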
(Liver microsomes are vesicles of endoplasmic reticulum, rich in cytochrome P450 enzymes.)

A short description of series [3]: Stability of the compound in mouse liver microsomes assessed as compound remaining at 5 uM after 6 hrs in presence of NADPH by HPLC method. Conditions: read-out: Stability. The series is classed as ADME, microsome. In a few lines:
as §1

Series [4] deals with HT-29. The series can be described thus: Cytotoxicity against human HT-29 cells pretreated for 24 hrs under hypoxic condition followed by compound washout measured after 72 hrs by MTT assay. Type of series: functional, cell-based. In a few lines:
(§2)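 HT29 in McCoy's 5A, H460 in RPMI 1640, each with 10% FBS and 1% pen-strep, 37 °C, 5% CO2. Seeded and grown 24 h, then exposed for 24 h to serial dilutions (DMSO ≤0.1% final) in hypoxia (94% N2/5% CO2/1% O2 chamber) or air.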
Background: Tetrazolium assays rely on reduction of a dye to a coloured formazan, in cell work by metabolically active cells.

Series [5] concerns HT-29. The series can be described thus: Cytotoxicity against human HT-29 cells pretreated for 24 hrs under normoxic condition followed by compound washout measured after 72 hrs by MTT assay. Type of series: cell-based. In a few lines: as §2
Series [6] relates to HT-29. The series can be described thus: Selectivity ratio of IC50 for human HT-29 cells under normoxic condition to IC50 for human HT-29 cells under hypoxic condition.
Series [7] concerns NCI-H460. The series can be described thus: Cytotoxicity against human NCI-H460 cells pretreated for 24 hrs under hypoxic condition followed by compound washout measured after 72 hrs by MTT assay. Type of series: functional, cell-based. In a few lines:
as §2

Series [8] relates to NCI-H460. The series can be described thus: Cytotoxicity against human NCI-H460 cells pretreated for 24 hrs under normoxic condition followed by compound washout measured after 72 hrs by MTT assay. Type of series: cell-based. In a few lines: as §2
The test system of series [9] is NCI-H460. Nature of the series: Selectivity ratio of IC50 for human NCI-H460 cells under normoxic condition to IC50 for human NCI-H460 cells under hypoxic condition.

`CCc1c2c(nc3ccc(OC(=O)N(C)CCN(C)C(=O)OCc4cnc([N+](=O)[O-])n4C)cc13)-c1cc3c(c(=O)n1C2)COC(=O)[C@]3(O)CC`: the remaining at 48 h, 5 µM in [1] was determined as 99%. The remaining at 6 h, 5 µM in [2] is 92%; in series [3], 13%. For the same compound, the IC50 (commonly the concentration that inhibits the measured activity by half) was 75.9 µM in the series on HT-29 [4], > 100 µM with HT-29 [5], 7.56 µM in the series on NCI-H460 [7] and 8.27 µM with NCI-H460 [8]. Besides, the “Ratio IC50” value in the series with HT-29 [6] is on record as >1.32; in the series on NCI-H460 [9] it was 1.09.
`CCc1c2c(nc3ccc(OCc4cnc([N+](=O)[O-])n4C)cc13)-c1cc3c(c(=O)n1C2)COC(=O)[C@]3(O)CC`: the remaining at 48 h, 5 µM in series [1] is 100%. In addition, the remaining at 6 h, 5 µM was 94% in series [2] and 72% in series [3]. Further, the IC50 in the series on HT-29 [4] turned out to be 3.89 µM; with HT-29 [5], 14.9 µM; in the series on NCI-H460 [7], 0.14 µM; in the series on NCI-H460 [8], 0.52 µM. In addition, the “Ratio IC50” value amounted to 3.82 with HT-29 [6] and 3.71 with NCI-H460 [9].
As to `CCc1c2c(nc3ccc(O)cc13)-c1cc3c(c(=O)n1C2)COC(=O)[C@]3(O)CC` [7-ETHYL-10-HYDROXYCAMPTOTHECIN], the IC50 in the series with HT-29 [4] stood at 3.71 µM; with HT-29 [5] it was 2.74 µM; with NCI-H460 [7], 0.06 µM; with NCI-H460 [8] it was 0.05 µM. Also, the “Ratio IC50” value in the series on HT-29 [6] is on record as 0.74; in the series with NCI-H460 [9], 0.83.
Regarding `Cn1c(COP(=O)(NCCBr)NCCBr)cnc1[N+](=O)[O-]` [EVOFOSFAMIDE], the IC50 with HT-29 [4] is 49.5 µM; in the series with HT-29 [5] it was > 100 µM; in the series on NCI-H460 [7], 9.08 µM; with NCI-H460 [8] it was 51 µM. The “Ratio IC50” value with HT-29 [6] is listed as >2.02; in the series with NCI-H460 [9], 5.61.

The values are drawn from ChEMBL document CHEMBL4024709, “Synthesis and biological evaluation of hypoxia-activated prodrugs of SN-38” (Eur J Med Chem, 2017).
